Laboratory results from ChEMBL document CHEMBL1138612, “Inhibition of monoamine oxidase by (E)-styrylisatin analogues” (Bioorg Med Chem Lett, 2009).

Legend:
[1] = Inhibition of human MAOB […] mutant
[2] = Inhibition of baboon liver MAOB; parameters: species or system Papio hamadryas
Outline: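 Baboon liver mitochondrial fractions as MAO-B source, with MMTP as substrate. IC50 from means ± SEM of duplicate determinations. Reversibility was tested by preincubating inhibitor (40 nM) with the mitochondria for 0, 15, 30 and 60 min.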

Homo sapiens = species: Homo sapiens; experiment: Selectivity ratio of Ki for recombinant wild-type MAOA from human liver to Ki for recombinant wild-type MAOB from human liver
Outline: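 Substrates were p-CF3-benzylamine for MAO-A (243 nm) and benzylamine for MAO-B (250 nm), six concentrations 50–3000 µM, three inhibitor levels. Ki from apparent Km versus inhibitor; selectivity = Ki(MAO-A)/Ki(MAO-B).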

[3] = biological target: T1, Amine oxidase [flavin-containing] A (Homo sapiens, UniProt P21397); experiment: Inhibition of recombinant wild-type MAOA from human liver expressed in Pichia pastoris
T1 sequence (P21397 whole entry): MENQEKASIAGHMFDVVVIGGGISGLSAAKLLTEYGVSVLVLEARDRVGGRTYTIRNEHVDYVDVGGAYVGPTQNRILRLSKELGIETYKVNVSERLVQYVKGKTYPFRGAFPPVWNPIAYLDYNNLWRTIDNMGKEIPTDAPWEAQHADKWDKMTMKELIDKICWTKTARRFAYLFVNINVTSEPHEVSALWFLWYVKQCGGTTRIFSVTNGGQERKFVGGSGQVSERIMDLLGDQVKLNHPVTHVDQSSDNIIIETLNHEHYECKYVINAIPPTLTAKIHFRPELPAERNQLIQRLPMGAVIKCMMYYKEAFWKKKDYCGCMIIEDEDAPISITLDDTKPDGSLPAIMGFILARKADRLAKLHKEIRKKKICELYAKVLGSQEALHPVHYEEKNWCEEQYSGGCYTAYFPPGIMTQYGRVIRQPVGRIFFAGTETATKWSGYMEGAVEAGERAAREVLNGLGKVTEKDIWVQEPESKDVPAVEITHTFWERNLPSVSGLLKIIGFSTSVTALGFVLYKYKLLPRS

[4] = biological target: T2, Amine oxidase [flavin-containing] B (Homo sapiens, UniProt P27338); experiment: Inhibition of recombinant wild-type MAOB from human liver expressed in Pichia pastoris
T2 sequence (P27338 whole entry): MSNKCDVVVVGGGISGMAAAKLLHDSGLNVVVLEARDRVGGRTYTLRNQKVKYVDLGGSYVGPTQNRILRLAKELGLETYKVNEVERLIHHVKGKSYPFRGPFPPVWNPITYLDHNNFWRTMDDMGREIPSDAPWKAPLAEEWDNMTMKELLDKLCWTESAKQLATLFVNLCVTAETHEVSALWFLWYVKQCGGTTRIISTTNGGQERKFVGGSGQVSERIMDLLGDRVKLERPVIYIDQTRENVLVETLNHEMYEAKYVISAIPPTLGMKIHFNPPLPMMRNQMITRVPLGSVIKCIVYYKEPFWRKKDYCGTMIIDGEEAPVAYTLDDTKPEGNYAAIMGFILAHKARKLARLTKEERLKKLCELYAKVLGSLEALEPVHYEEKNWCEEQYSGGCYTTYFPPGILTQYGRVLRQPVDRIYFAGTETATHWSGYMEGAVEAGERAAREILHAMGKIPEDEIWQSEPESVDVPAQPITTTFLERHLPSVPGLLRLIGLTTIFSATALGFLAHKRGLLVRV

Ki [1] | IC50 [2] | Ratio Ki (Homo sapiens) | Ki [3] | Ki [4] | SMILES
12500 nM | 20.7 nM | 2.5 | 5600 nM | 1400 nM | O=C1Nc2ccc(/C=C/c3cccc(Cl)c3)cc2C1=O
 |  |  | 2200 nM |  | O=C1Nc2ccc(/C=C/c3cccc(F)c3)cc2C1=O
1100 nM | 41.7 nM | 5 | 780 nM | 310 nM | O=C1Nc2ccc(/C=C/c3ccccc3)cc2C1=O
